Measured values published in ChEMBL document CHEMBL2375290, “Nonclassical antifolates, part 3: synthesis, biological evaluation and molecular modeling study of some new 2-heteroarylthio-quinazolin-4-ones” (Eur J Med Chem, 2013).
Converted amounts (≈) assume the structure as drawn.

Experiments:
Dihydrofolate reductase = target: T1, Dihydrofolate reductase (Bos taurus, UniProt P00376); test: Inhibition of bovine DHFR after 2 mins by spectrophotometry
T1 sequence (P00376 whole entry): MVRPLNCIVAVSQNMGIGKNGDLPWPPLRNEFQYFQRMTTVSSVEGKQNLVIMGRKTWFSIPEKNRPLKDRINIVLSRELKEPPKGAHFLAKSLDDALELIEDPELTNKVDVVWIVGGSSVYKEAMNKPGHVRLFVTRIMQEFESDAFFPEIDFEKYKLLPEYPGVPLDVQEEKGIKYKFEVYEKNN

Escherichia coli [1] = test: Antimicrobial activity against Escherichia coli at 200 ug after 24 hrs by agar disc diffusion method; type: functional; settings: read-out: DIZ
Staphylococcus aureus [2] = test: Antimicrobial activity against Staphylococcus aureus after 24 hrs by micro-dilution susceptibility method; type: functional
In short: (§1)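 Broth microdilution in Müller-Hinton broth against S. aureus IFO 3060, B. subtilis IFO 3007, E. coli IFO 3301 and P. aeruginosa IFO 3448. These are the same standard strains used in the disc-diffusion primary screen. Compounds were solubilized in DMSO. MIC recorded as the minimal inhibitory concentration.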

Pseudomonas aeruginosa = test: Antimicrobial activity against Pseudomonas aeruginosa at 200 ug after 24 hrs by agar disc diffusion method; type: functional; settings: read-out: DIZ
Escherichia coli [3] = test: Antimicrobial activity against Escherichia coli after 24 hrs by micro-dilution susceptibility method
Staphylococcus aureus [4] = test: Antimicrobial activity against Staphylococcus aureus at 200 ug after 24 hrs by agar disc diffusion method; type: functional; settings: read-out: DIZ
Bacillus subtilis [5] = test: Antimicrobial activity against Bacillus subtilis after 24 hrs by micro-dilution susceptibility method; type: functional; in short: as §1
Micrococcus luteus = test: Antimicrobial activity against Micrococcus luteus at 200 ug after 24 hrs by agar disc diffusion method; type: functional; settings: read-out: DIZ
Bacillus subtilis [6] = test: Antimicrobial activity against Bacillus subtilis at 200 ug after 24 hrs by agar disc diffusion method; type: functional; settings: read-out: DIZ
RXF 393 = test: Cytotoxicity against human RXF393 cells at 10 uM after 48 hrs by coulter counter analysis; type: functional; settings: RXF 393, 48 h, read-out: GI
CAKI-1 = test: Cytotoxicity against human Caki1 cells at 10 uM after 48 hrs by coulter counter analysis; type: functional; settings: CAKI-1, 48 h, read-out: GI
HL-60(TB) = test: Cytotoxicity against human HL-60(TB) cells at 10 uM after 48 hrs by coulter counter analysis; type: functional; settings: HL-60, 48 h, read-out: GI
MDA-MB-231 = test: Cytotoxicity against human MDA-MB-231 cells at 10 uM after 48 hrs by coulter counter analysis; type: functional; settings: MDA-MB-231, 48 h, read-out: GI
T47D = test: Cytotoxicity against human T47D cells at 10 uM after 48 hrs by coulter counter analysis; type: functional; settings: read-out: GI
SNB-19 = test: Cytotoxicity against human SNB19 cells at 10 uM after 48 hrs by coulter counter analysis; type: functional; settings: SNB-19, 48 h, read-out: GI
IGROV-1 = test: Cytotoxicity against human IGROV1 cells at 10 uM after 48 hrs by coulter counter analysis; type: functional; settings: IGROV-1, 48 h, read-out: GI
PC-3 = test: Cytotoxicity against human PC3 cells at 10 uM after 48 hrs by coulter counter analysis; type: functional; settings: PC-3, 48 h, read-out: GI
A498 = test: Cytotoxicity against human A498 cells at 10 uM after 48 hrs by coulter counter analysis; type: functional; settings: A498, 48 h, read-out: GI
SF-295 = test: Cytotoxicity against human SF295 cells at 10 uM after 48 hrs by coulter counter analysis; type: functional; settings: SF-295, 48 h, read-out: GI
NCI-H23 = test: Cytotoxicity against human NCI-H23 cells at 10 uM after 48 hrs by coulter counter analysis; type: functional; settings: NCI-H23, 48 h, read-out: GI
MDA-MB-435 = test: Cytotoxicity against human MDA-MB-435 cells at 10 uM after 48 hrs by coulter counter analysis; type: functional; settings: MDA-MB-435, 48 h, read-out: GI
SR = test: Cytotoxicity against human SR cells at 10 uM after 48 hrs by coulter counter analysis; type: functional; settings: read-out: GI
Malme-3M = test: Cytotoxicity against human MALME-3M cells at 10 uM after 48 hrs by coulter counter analysis; type: functional; settings: read-out: GI
RPMI-8226 = test: Cytotoxicity against human RPMI8226 cells at 10 uM after 48 hrs by coulter counter analysis; type: functional; settings: RPMI-8226, 48 h, read-out: GI
MOLT-4 = test: Cytotoxicity against human MOLT4 cells at 10 uM after 48 hrs by coulter counter analysis; type: functional; settings: MOLT-4, 48 h, read-out: GI
SN12C = test: Cytotoxicity against human SN12C cells at 10 uM after 48 hrs by coulter counter analysis; type: functional; settings: read-out: GI
NCI-H522 = test: Cytotoxicity against human NCI-H522 cells at 10 uM after 48 hrs by coulter counter analysis; type: functional; settings: NCI-H522, 48 h, read-out: GI
LOX IMVI = test: Cytotoxicity against human LOXIMVI cells at 10 uM after 48 hrs by coulter counter analysis; type: functional; settings: read-out: GI
[7] = Cytotoxicity against human EKVX cells at 10 uM after 48 hrs by coulter counter analysis; type: functional; settings: read-out: GI
UACC-62 = test: Cytotoxicity against human UACC62 cells at 10 uM after 48 hrs by coulter counter analysis; type: functional; settings: UACC-62, 48 h, read-out: GI
CCRF-CEM = test: Cytotoxicity against human CCRF-CEM cells at 10 uM after 48 hrs by coulter counter analysis; type: functional; settings: read-out: GI
UO-31 = test: Cytotoxicity against human UO31 cells at 10 uM after 48 hrs by coulter counter analysis; type: functional; settings: UO-31, 48 h, read-out: GI
SK-MEL-5 = test: Cytotoxicity against human SK-MEL-5 cells at 10 uM after 48 hrs by coulter counter analysis; type: functional; settings: SK-MEL-5, 48 h, read-out: GI
NCI-H226 = test: Cytotoxicity against human NCI-H226 cells at 10 uM after 48 hrs by coulter counter analysis; type: functional; settings: NCI-H226, 48 h, read-out: GI
OVCAR-4 = test: Cytotoxicity against human OVCAR4 cells at 10 uM after 48 hrs by coulter counter analysis; type: functional; settings: OVCAR-4, 48 h, read-out: GI
Hs-578T = test: Cytotoxicity against human Hs578T cells at 10 uM after 48 hrs by coulter counter analysis; type: functional; settings: read-out: GI
[8] = Cytotoxicity against human NCI-ADR-RES cells at 10 uM after 48 hrs by coulter counter analysis; type: functional; settings: read-out: GI
MCF7 = test: Cytotoxicity against human MCF7 cells at 10 uM after 48 hrs by coulter counter analysis; type: functional; settings: MCF7, 48 h, read-out: GI
SNB-75 = test: Cytotoxicity against human SNB75 cells at 10 uM after 48 hrs by coulter counter analysis; type: functional; settings: SNB-75, 48 h, read-out: GI
A549 = test: Cytotoxicity against human A549/ATCC cells at 10 uM after 48 hrs by coulter counter analysis; type: functional; settings: A549, 48 h, read-out: GI

Structure (SMILES)	IC50 (Dihydrofolate reductase) [µM]	zone of inhibition at 200 µg/disc (Escherichia coli [1]) [mm]	MIC (Staphylococcus aureus [2]) [µg/mL]	zone of inhibition at 200 µg/disc (Pseudomonas aeruginosa) [mm]	MIC (Escherichia coli [3]) [µg/mL]	zone of inhibition at 200 µg/disc (Staphylococcus aureus [4]) [mm]	MIC (Bacillus subtilis [5]) [µg/mL]	zone of inhibition at 200 µg/disc (Micrococcus luteus) [mm]	zone of inhibition at 200 µg/disc (Bacillus subtilis [6]) [mm]	inhibition of growth at 10 µM (RXF 393) [%]	inhibition of growth at 10 µM (CAKI-1) [%]	inhibition of growth at 10 µM (HL-60(TB)) [%]	inhibition of growth at 10 µM (MDA-MB-231) [%]	inhibition of growth at 10 µM (T47D) [%]	inhibition of growth at 10 µM (SNB-19) [%]	inhibition of growth at 10 µM (IGROV-1) [%]	inhibition of growth at 10 µM (PC-3) [%]	inhibition of growth at 10 µM (A498) [%]	inhibition of growth at 10 µM (SF-295) [%]	inhibition of growth at 10 µM (NCI-H23) [%]	further results
CCOC(=O)c1nc(N)sc1Sc1nc2ccc(C)cc2c(=O)n1-c1ccccc1	1	18	2 (≈ 4.56 µM)	12	4 (≈ 9.12 µM)	24	2 (≈ 4.56 µM)	14	26	–	–	–	–	–	–	–	–	–	–	–	–
COc1cc2nc(Sc3cc([N+](=O)[O-])ccc3C(=O)O)n(-c3ccccc3)c(=O)c2cc1OC	10	22	8 (≈ 16.7 µM)	8	2 (≈ 4.17 µM)	18	4 (≈ 8.34 µM)	8	20	–	–	–	–	–	–	–	–	–	–	–	–
COc1cc2nc(Sc3ncccc3C(=O)O)n(-c3ccccc3)c(=O)c2cc1OC	7	22	4 (≈ 9.19 µM)	8	2 (≈ 4.59 µM)	20	4 (≈ 9.19 µM)	15	22	< 10	17.7	< 10	< 10	< 10	< 10	< 10	< 10	< 10	< 10	< 10	inhibition of growth at 10 µM (MDA-MB-435): < 10%; inhibition of growth at 10 µM (SR): < 10%; inhibition of growth at 10 µM (Malme-3M): < 10%; inhibition of growth at 10 µM (RPMI-8226): < 10%; inhibition of growth at 10 µM (MOLT-4): < 10%; inhibition of growth at 10 µM (SN12C): < 10%; inhibition of growth at 10 µM (NCI-H522): 11.4%; inhibition of growth at 10 µM (LOX IMVI): < 10%; inhibition of growth at 10 µM [7]: < 10%; inhibition of growth at 10 µM (UACC-62): < 10%; inhibition of growth at 10 µM (CCRF-CEM): < 10%; inhibition of growth at 10 µM (UO-31): 12%; inhibition of growth at 10 µM (SK-MEL-5): < 10%; inhibition of growth at 10 µM (NCI-H226): 12%; inhibition of growth at 10 µM (OVCAR-4): < 10%; inhibition of growth at 10 µM (Hs-578T): < 10%; inhibition of growth at 10 µM [8]: < 10%; inhibition of growth at 10 µM (MCF7): < 10%; inhibition of growth at 10 µM (SNB-75): < 10%; inhibition of growth at 10 µM (A549): < 10%
Nc1ncc(Sc2nc3ccc(Cl)cc3c(=O)n2-c2ccccc2)s1	4	8	8 (≈ 20.7 µM)	8	–	18	4 (≈ 10.3 µM)	14	22	< 10	24.1	< 10	21.5	19.1	< 10	< 10	10.2	< 10	< 10	10.9	inhibition of growth at 10 µM (MDA-MB-435): < 10%; inhibition of growth at 10 µM (SR): 29.1%; inhibition of growth at 10 µM (Malme-3M): < 10%; inhibition of growth at 10 µM (RPMI-8226): < 10%; inhibition of growth at 10 µM (MOLT-4): < 10%; inhibition of growth at 10 µM (SN12C): < 10%; inhibition of growth at 10 µM (NCI-H522): 14%; inhibition of growth at 10 µM (LOX IMVI): 11.2%; inhibition of growth at 10 µM [7]: 12.9%; inhibition of growth at 10 µM (UACC-62): < 10%; inhibition of growth at 10 µM (CCRF-CEM): < 10%; inhibition of growth at 10 µM (UO-31): < 10%; inhibition of growth at 10 µM (SK-MEL-5): < 10%; inhibition of growth at 10 µM (NCI-H226): 25.7%; inhibition of growth at 10 µM (OVCAR-4): < 10%; inhibition of growth at 10 µM (Hs-578T): < 10%; inhibition of growth at 10 µM [8]: < 10%; inhibition of growth at 10 µM (MCF7): 19%; inhibition of growth at 10 µM (SNB-75): < 10%; inhibition of growth at 10 µM (A549): < 10%
Cc1ccc2nc(Sc3ncccc3C(=O)O)n(-c3ccccc3)c(=O)c2c1	8	16	4 (≈ 10.3 µM)	12	–	20	4 (≈ 10.3 µM)	14	22	< 10	13.1	< 10	< 10	< 10	< 10	< 10	11.7	< 10	< 10	< 10	inhibition of growth at 10 µM (MDA-MB-435): < 10%; inhibition of growth at 10 µM (SR): < 10%; inhibition of growth at 10 µM (Malme-3M): < 10%; inhibition of growth at 10 µM (RPMI-8226): 10.4%; inhibition of growth at 10 µM (MOLT-4): < 10%; inhibition of growth at 10 µM (SN12C): < 10%; inhibition of growth at 10 µM (NCI-H522): < 10%; inhibition of growth at 10 µM (LOX IMVI): < 10%; inhibition of growth at 10 µM [7]: < 10%; inhibition of growth at 10 µM (UACC-62): < 10%; inhibition of growth at 10 µM (CCRF-CEM): < 10%; inhibition of growth at 10 µM (UO-31): 12.1%; inhibition of growth at 10 µM (SK-MEL-5): < 10%; inhibition of growth at 10 µM (NCI-H226): < 10%; inhibition of growth at 10 µM (OVCAR-4): < 10%; inhibition of growth at 10 µM (Hs-578T): < 10%; inhibition of growth at 10 µM [8]: < 10%; inhibition of growth at 10 µM (MCF7): < 10%; inhibition of growth at 10 µM (SNB-75): < 10%; inhibition of growth at 10 µM (A549): < 10%
CCOC(=O)c1nc(N)sc1Sc1nc2ccc(Cl)cc2c(=O)n1Cc1ccccc1	1	20	4 (≈ 8.46 µM)	8	4 (≈ 8.46 µM)	20	2 (≈ 4.23 µM)	14	22	–	–	–	–	–	–	–	–	–	–	–	–
